# Measurements as given in article PMC4090259 (Stem cell research, 2014).
# pIC50: −log10 of the molar value. Where two headings read alike, the source gives them in different places.
# Legend:
# [1] = test system: ReNcell CX neural progenitor cell line; conditions: cited from earlier work
# [2] = test system: various cancer cell lines; conditions: literature values for various cancer cell lines; ref Chauffert & Dimanche-Boitrel 1998; Lee et al. 2008; Meli et al. 2012; cited from earlier work
# ReNcell VM cells [3] = format: cell-based, human
# ReNcell VM cells [4] = experiment: Cytotoxicity in 2D ReNcell VM cultures, 96-well plate format; format: cell-based; conditions: Homo sapiens
# Procedure, shortened: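 Human neural stem cells seeded at 5,000 cells/well and left to attach for at least 5 h. Doses made by 4-fold serial dilution from the highest dose, each holding 0.5% DMSO vehicle. Viability read by MTT: 2.5 mg/ml MTT solution added, 3 h under culture conditions, supernatant removed, formazan dissolved in DMSO, absorbance at 590 nm with 690 nm reference.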
# [5] = test system: ReNcell VM differentiated progeny (astrocytic phenotype); format: cell-based, human
# Hep3B = conditions: when P450 metabolism was absent; ref Lee et al. 2008; cited from earlier work
smiles,measurement,setting,value
"O=c1[nH]cc(F)c(=O)[nH]1 [5-Fluorouracil, 5-fluorouracil]",effect on proliferation and viability,"[1]; non-differentiated, 2D well plate, after 24 h of incubation with the drug, ref Breier et al. 2008a",inhibited proliferation without affecting viability
same,pIC50,[2],4.07 to 6.00
"CC(=O)Nc1ccc(O)cc1 [Acetaminophen, acetaminophen]",pIC50,"ReNcell VM cells [3]; Homo sapiens, ReNcell VM",2.62
same,viability of the cells below the hepatotoxic range of concentrations,"ReNcell VM cells [3]; hNSC line, concentrations below ~0.2 – 1 mM",remains unaffected
same,pIC50,ReNcell VM cells [4],2.75
same,viability of the cells below the hepatotoxic range of concentrations,"[5]; differentiated progeny, concentrations below ~0.2 – 1 mM",remains unaffected
same,toxicity,Hep3B,non-toxic
"[Cl][Cd][Cl] [CdCl, cadmium chloride hydrate]",pIC50,"ReNcell VM cells [3]; Non-differentiated, 3D alginate microarray, 24 h exposure + 48 h in medium",5.13
"C[C@@H]1C[C@H]2[C@@H]3CCC4=CC(=O)C=C[C@]4(C)[C@@]3(F)[C@@H](O)C[C@]2(C)[C@@]1(O)C(=O)CO [Dexamethasone, dexamethasone]",pIC50,"ReNcell VM cells [3]; Homo sapiens, ReNcell VM",2.70
same,effect on viability,"[1]; concentrations of up to 100 μM, ref Breier et al. 2008b",negligible effect on viability
same,pIC50,ReNcell VM cells [4],3.67
same,pIC50,"[5]; Homo sapiens, ReNcell VM",4.22
